Results: ChEMBL document CHEMBL1154249, “Semisynthesis and biological evaluation of abietane-type diterpenes. Revision of the structure of rosmaquinone” (J Nat Prod, 2009)
≈ marks a conversion by molar mass, not a printed value.

Key:
[1] = tested on: Pseudomonas aeruginosa; test: Antibacterial activity against Pseudomonas aeruginosa AK958 after 24 hrs by broth dilution assay; format: functional; conditions: AK958, 24 h
In short: (§1)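 Microdilution in nutrient broth at 37 °C, about (1-5) × 10^5 cfu/mL inoculum, compounds in DMSO (≤1% v/v, matched DMSO controls), in triplicate. Growth followed by OD550. Wells without visible growth after 24 h on a rotary shaker were subcultured in duplicate onto nutrient agar and colonies counted after overnight incubation. MIC is the lowest concentration inhibiting growth at 24 h.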

[2] = tested on: HeLa; test: Cytotoxicity against human HeLa cells at lag phase of growth after 48 hrs by MTT assay; format: functional, cell-based
In short: (§2)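 Monolayers grown in DMEM with 5% fetal calf serum and penicillin-streptomycin at 37 °C, 5% CO2. 2×10^4 cells/well in lag or log phase were exposed for 48 h to a concentration series of compounds predissolved in DMSO. MTT formazan was dissolved in DMSO and read at 550 nm. IC50 taken from the curve; three independent experiments.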

[3] = tested on: HeLa; test: Cytotoxicity against human HeLa cells at exponential phase of growth after 48 hrs by MTT assay; format: functional, cell-based; in short: as §2
[4] = tested on: Staphylococcus epidermidis; test: Antibacterial activity against Staphylococcus epidermidis ATCC 14990 after 24 hrs by broth dilution assay; format: functional; conditions: Staphylococcus epidermidis, ATCC 14990, 24 h; read-out: MIC; in short: as §1
[5] = tested on: HEp-2; test: Cytotoxicity against human Hep2 cells at lag phase of growth after 48 hrs by MTT assay; format: functional, cell-based; in short: as §2
[6] = tested on: A549; test: Cytotoxicity against human A549 cells at lag phase of growth after 48 hrs by MTT assay; format: functional, cell-based; in short: as §2
[7] = tested on: A549; test: Cytotoxicity against human A549 cells at exponential phase of growth after 48 hrs by MTT assay; format: functional, cell-based; in short: as §2
[8] = tested on: Candida albicans; test: Antibacterial activity against Candida albicans CECT 170 after 24 hrs by broth dilution assay; format: functional; conditions: CECT 1039, 24 h, in the assay text read “CECT 1039” for “CECT 170”
In short: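 Yeast grown in Sabouraud liquid medium at 37 °C. Microdilution in triplicate, about (1-5) × 10^5 cfu/mL, DMSO ≤1% v/v with matched controls. OD550 followed. Clear wells at 24 h were plated in duplicate on Sabouraud agar and counted after overnight incubation. MIC is the lowest concentration inhibiting growth.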

[9] = tested on: Proteus mirabilis; test: Antibacterial activity against Proteus mirabilis CECT 170 after 24 hrs by broth dilution assay; format: functional; conditions: CECT 170, 24 h; in short: as §1
[10] = tested on: Mycolicibacterium smegmatis; test: Antibacterial activity against Mycobacterium smegmatis ATCC 19420 after 48 hrs by broth dilution assay; format: functional; conditions: ATCC 19420, 48 h
In short: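 Brain heart infusion broth with 0.06% Tween 80, 37 °C on a rotary shaker, inoculum about (1-5) × 10^5 cfu/mL, DMSO ≤1% v/v with matched controls, in triplicate. OD550 monitored.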

[11] = tested on: Salmonella; test: Antibacterial activity against Salmonella CECT 4569 after 24 hrs by broth dilution assay; format: functional; conditions: CECT 4569, 24 h; in short: as §1
[12] = tested on: Enterococcus faecalis; test: Antibacterial activity against Enterococcus faecalis ATCC 29212 after 24 hrs by broth dilution assay; format: functional; conditions: ATCC 29212, 24 h
In short: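 Microdilution in brain heart infusion broth, shaken at 37 °C, about (1-5) × 10^5 cfu/mL start, DMSO ≤1% v/v with matched controls, in triplicate. OD550 read. Clear wells at 24 h were subcultured in duplicate onto brain heart infusion agar and counted after overnight incubation. MIC is the lowest concentration giving growth inhibition.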

[13] = tested on: Escherichia coli; test: Antibacterial activity against Escherichia coli ATCC 9637 after 24 hrs by broth dilution assay; format: functional; conditions: ATCC 9637, 24 h; in short: as §1
[14] = tested on: Bacillus cereus; test: Antibacterial activity against Bacillus cereus ATCC 21772 after 24 hrs by broth dilution assay; format: functional; conditions: Bacillus cereus, ATCC 21772, 24 h
[15] = tested on: MCF7; test: Cytotoxicity against human MCF7 cells at lag phase of growth after 48 hrs by MTT assay; format: functional, cell-based; in short: as §2
[16] = tested on: Vero; test: Cytotoxicity against african green monkey Vero cells at exponential phase of growth after 48 hrs by MTT assay; format: cell-based, Chlorocebus sabaeus; in short: as §2
[17] = tested on: MCF7; test: Cytotoxicity against human […] cells at exponential phase of growth after 48 hrs by MTT assay; format: functional, cell-based; in short: as §2
[18] = tested on: Bacillus subtilis; test: Antibacterial activity against Bacillus subtilis ATCC 6051 after 24 hrs by broth dilution assay; format: functional; conditions: Bacillus subtilis, ATCC 6051, 24 h; read-out: MIC
[19] = tested on: Vero; test: Cytotoxicity against african green monkey Vero cells at lag phase of growth after 48 hrs by MTT assay; format: cell-based, Chlorocebus sabaeus; in short: as §2
[20] = tested on: Staphylococcus aureus; test: Antibacterial activity against Staphylococcus aureus ATCC 6538 after 24 hrs by broth dilution assay; format: functional; conditions: Staphylococcus aureus, ATCC 6538, 24 h; read-out: MIC
[21] = tested on: HEp-2; test: Cytotoxicity against human Hep2 cells at exponential phase of growth after 48 hrs by MTT assay; format: functional, cell-based; in short: as §2
[22] = Homo sapiens, HeLa, 48 h, read-out: IC50
[23] = Homo sapiens, A549, 48 h, read-out: IC50
[24] = Homo sapiens, MCF7, 48 h, read-out: IC50
[25] = Chlorocebus sabaeus, Vero, 48 h, read-out: IC50
[26] = Homo sapiens, HEp-2, 48 h, read-out: IC50

Structure (SMILES) | MIC [1] [µg/mL] | MIC [4] [µg/mL] | MIC [8] [µg/mL] | MIC [9] [µg/mL] | MIC [10] [µg/mL] | MIC [11] [µg/mL] | MIC [12] [µg/mL] | MIC [13] [µg/mL] | MIC [14] [µg/mL] | MIC [18] [µg/mL] | MIC [20] [µg/mL] | IC50 [2, 22] [µM] | IC50 [3, 22] [µM] | IC50 [6, 23] [µM] | IC50 [7, 23] [µM] | IC50 [15, 24] [µM] | IC50 [16, 25] [µM] | IC50 [17, 24] [µM] | IC50 [19, 25] [µM] | also measured
CC(C)c1cc2c(c(O)c1O)[C@@]13CCCC(C)(C)[C@@H]1[C@H](OC3=O)[C@@H]2OCc1ccccc1 | > 40 | > 40 | > 40 | > 40 | > 40 | > 40 | > 40 | > 40 | 10 (≈ 22.9 µM) | 20 (≈ 45.8 µM) | > 40 | – | – | – | – | – | – | – | – | IC50 ([2]; hela): Not Active; IC50 ([3]; hela): Not Active; IC50 ([5]; hep-2): Not Active; IC50 ([6]; a549): Not Active; IC50 ([7]; a549): Not Active; IC50 ([15]; mcf7): Not Active; IC50 ([16]; vero): Not Active; IC50 ([17]; mcf7): Not Active; IC50 ([19]; vero): Not Active; IC50 ([21]; hep-2): Not Active
CO[C@@H]1c2cc(C(C)C)c(O)c(O)c2[C@@]23CCCC(C)(C)[C@@H]2[C@@H]1OC3=O | > 40 | 20 (≈ 55.5 µM) | > 40 | > 40 | > 40 | > 40 | > 40 | > 40 | 20 (≈ 55.5 µM) | 20 (≈ 55.5 µM) | > 40 | 40.8 | > 60 | 35.6 | 50.8 | 23.3 | 33.9 | 41.1 | 36.7 | –
CO[C@H]1c2cc(C(C)C)c(O)c(O)c2[C@@]23CCCC(C)(C)[C@@H]2[C@@H]1OC3=O | > 40 | 20 (≈ 55.5 µM) | > 40 | > 40 | > 40 | > 40 | > 40 | > 40 | 20 (≈ 55.5 µM) | > 40 | > 40 | 42.2 | > 60 | 42.5 | > 60 | 37.5 | 47.2 | 55.6 | 42.2 | –
CC(C)c1cc2c(c(O)c1O)[C@@]13CCCC(C)(C)[C@@H]1C[C@@H]2OC3=O [CARNOSOL] | > 40 | 5 (≈ 15.1 µM) | 20 (≈ 60.5 µM) | > 40 | > 40 | > 40 | > 40 | > 40 | 5 (≈ 15.1 µM) | 4 (≈ 12.1 µM) | 25 (≈ 75.7 µM) | 43.9 | > 60 | > 60 | 47 | 40.9 | 51.5 | 44.5 | > 60 | –
CC(C)c1cc2c(c(O)c1O)[C@@]13CCCC(C)(C)[C@@H]1[C@@H](O)[C@@H]2OC3=O [ISOROSMANOL] | > 40 | 20 (≈ 57.7 µM) | > 40 | > 40 | > 40 | > 40 | > 40 | > 40 | 20 (≈ 57.7 µM) | 30 (≈ 86.6 µM) | 40 (≈ 115 µM) | > 60 | > 60 | > 60 | 46 | 54.3 | > 60 | 36.1 | > 60 | –
CC(C)c1cc2c(c(O)c1O)[C@@]13CCCC(C)(C)[C@@H]1[C@H](OC3=O)[C@H]2O [ROSMANOL] | > 40 | 10 (≈ 28.9 µM) | > 40 | > 40 | – | > 40 | > 40 | > 40 | 20 (≈ 57.7 µM) | 10 (≈ 28.9 µM) | 20 (≈ 57.7 µM) | 20.2 | 51.4 | 43.4 | 27.7 | 17.1 | 36.4 | 15.3 | 19.9 | –
CO[C@H]1C2=C(C(=O)C(=O)C(C(C)C)=C2)[C@@]23CCCC(C)(C)[C@@H]2[C@@H]1OC3=O [ROSMAQUINONE B] | > 40 | > 40 | > 40 | > 40 | > 40 | > 40 | > 40 | > 40 | 20 (≈ 55.8 µM) | 20 (≈ 55.8 µM) | 40 (≈ 112 µM) | 36 | 33.8 | > 60 | 25.4 | 43.3 | > 60 | 22.1 | > 60 | IC50 [5, 26]: 42.5 µM; IC50 [21, 26]: > 60 µM
CC(C)C1=CC2=C(C(=O)C1=O)[C@@]13CCCC(C)(C)[C@@H]1[C@H](OC3=O)[C@H]2O [ROSMAQUINONE] | > 40 | 40 (≈ 116 µM) | > 40 | > 40 | > 40 | > 40 | > 40 | > 40 | 10 (≈ 29 µM) | 8 (≈ 23.2 µM) | 20 (≈ 58.1 µM) | > 60 | > 60 | > 60 | 28.8 | 39.5 | > 60 | > 60 | > 60 | –
CC(C)C1=CC2=C[C@H]3OC(=O)[C@@]4(CCCC(C)(C)[C@H]34)C2=C(O)C1=O [SAGEQUINONE METHIDE A] | > 40 | 40 (≈ 122 µM) | > 40 | > 40 | > 40 | > 40 | > 40 | > 40 | 10 (≈ 30.4 µM) | 10 (≈ 30.4 µM) | 20 (≈ 60.9 µM) | 14 | 9.5 | > 60 | 26.5 | 46 | > 60 | 26.8 | > 60 | IC50 [5, 26]: 32 µM; IC50 [21, 26]: 19.2 µM
